Assay results: ChEMBL document CHEMBL1129493 (J Med Chem, 1996)
≈ marks a conversion by molar mass, not a printed value. Calls of active or inactive are those of the source.

Legend:
HCT-8 = assay: Activity was evaluated against HCT-8 tumor cells; format: functional, cell-based; conditions: Homo sapiens
Procedure, shortened: (§1)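 Cytotoxicity was read by MTT dye reduction for suspension cultures or sulforhodamine B for monolayer cultures. For reversal of multidrug resistance, reserpine was added as reversing agent ([…] as printed).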

Dihydrofolate reductase [1] = biological target: T1, Dihydrofolate reductase (Candida albicans, UniProt P22906); assay: Inhibition of Dihydrofolate reductase enzyme from Candida albicans
T1 sequence (P22906 whole entry): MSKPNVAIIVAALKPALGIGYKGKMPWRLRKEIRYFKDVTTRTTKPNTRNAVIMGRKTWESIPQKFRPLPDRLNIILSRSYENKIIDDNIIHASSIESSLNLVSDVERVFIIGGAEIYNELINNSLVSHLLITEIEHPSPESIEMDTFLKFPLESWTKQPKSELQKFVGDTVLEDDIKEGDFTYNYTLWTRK

Candida albicans = assay: Minimum inhibitory concentration evaluated against Candida albicans; format: functional
Dihydrofolate reductase [2] = biological target: T2, Dihydrofolate reductase (Homo sapiens, UniProt P00374); assay: Inhibition of human recombinant Dihydrofolate reductase enzyme
T2 sequence (P00374 whole entry): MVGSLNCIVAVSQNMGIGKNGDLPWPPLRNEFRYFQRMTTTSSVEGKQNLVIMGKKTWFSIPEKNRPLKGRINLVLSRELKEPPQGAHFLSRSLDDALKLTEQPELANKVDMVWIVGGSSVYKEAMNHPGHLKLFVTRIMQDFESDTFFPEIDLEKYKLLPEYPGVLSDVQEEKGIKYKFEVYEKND

[3] = Cytotoxic activity was evaluated against Daoy tumor cells; format: functional, cell-based; conditions: Homo sapiens; procedure, shortened: as §1
Mus musculus [4] = assay: Effect on life span of mice with intraperitoneally implanted P388 Leukemic cells; format: functional
Procedure, shortened: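 CDF-1 female mice (18–20 g, 5 or 8/group); P388 or P388/ADR cells implanted ip at 1 × 10^6 cells. Dosing began 24 h later; agents suspended in 0.5% carboxymethyl cellulose plus 1% Tween 80, given sc or ip qd × 10. Read-out was percent increase in life span.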

U-87 MG = assay: Cytotoxic activity was evaluated against U87MG tumor cells; format: functional, cell-based, U-87MG ATCC; conditions: Homo sapiens; procedure, shortened: as §1
[5] = Relative concentration of compound in brain compared to concentration in plasma (0.4 ug/mL) at the time of tissue collection from mice; relative concentration; format: ADME, organism-based; conditions: mouse, read-out: Activity
Mus musculus [6] = assay: Effect on life span of mice with intracranially implanted P388 Leukemic cells; format: functional
Procedure, shortened: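 CDF-1 female mice (18–20 g, 5 or 8/group); P388 leukemia, maintained by in vivo serial passage, implanted intracranially at 1 × 10^5 cells. Treatment started 24 h later; test agents suspended in 0.5% carboxymethyl cellulose plus 1% Tween 80, given sc or ip qd × 10. Read-out was percent increase in life span versus controls.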

P388 [7] = assay: Cytotoxic activity was evaluated against P388D1 tumor cells; format: functional, cell-based; conditions: Mus musculus; procedure, shortened: as §1
[8] = Cytotoxic activity was evaluated against L tumor cells; format: functional, cell-based; conditions: Mus musculus; procedure, shortened: as §1
A549 = assay: Cytotoxic activity evaluated against A549 tumor cells; conditions: Homo sapiens
Mus musculus [9] = species on record: Mus musculus; assay: Effect on Candida albicans nephritis and Meningitis in Immunosuppressed Mice kidney; format: functional
Procedure, shortened: (§2)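 Immunosuppressed CD-1 female mice (10/group) given cyclophosphamide ip, 160 and 40 mg/kg on days -4 and -1; C. albicans 5 × 10^4 cfu/mouse iv via lateral tail vein. Sc dosing of 20 or 50 mg/kg in sesame oil at 3, 7, 24, 30 h post-inoculation; sulfamethoxazole 200 mg/kg ip in D5W given 1 h before each dose. Kidney and brain cultured at 48 h; log cfu/g tissue.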

[10] = Tissue distribution of the in rat brain relative to plasma concentration of 1 mg/kg; relative concentration
[11] = Tissue distribution of the in rat lung relative to plasma concentration of 1 mg/kg; relative concentration
KB [12] = assay: Cytotoxic activity was evaluated against KBV-1 cells; format: functional, Homo sapiens; procedure, shortened: as §1
MCF7 [13] = assay: Cytotoxic activity was evaluated against MCF-7/ADR+Reserpine cells; format: functional, Homo sapiens; procedure, shortened: as §1
P388 [14] = assay: Cytotoxic activity was evaluated against P388D1/ADR cells; format: functional, Mus musculus; procedure, shortened: as §1
KB [15] = assay: Cytotoxic activity was evaluated against KBV-1 cells in presence of reserpine; format: functional, Homo sapiens; procedure, shortened: as §1
P388 [16] = assay: Cytotoxic activity was evaluated against P388/ADR + reserpine cells; format: functional, Mus musculus; procedure, shortened: as §1
KB 3-1 = assay: Cytotoxic activity was evaluated against KB3-1 cells; format: functional, Homo sapiens; procedure, shortened: as §1
MCF7 [17] = assay: Cytotoxic activity was evaluated against MCF-7/ADR cells; format: functional, Homo sapiens; procedure, shortened: as §1
P388 [18] = assay: Cytotoxic Activity was evaluated against P388D1 cells; format: functional, Mus musculus; procedure, shortened: as §1
MCF7 [19] = assay: Cytotoxic activity was evaluated against MCF-7 cells; format: functional, Homo sapiens; procedure, shortened: as §1
Mus musculus [20] = species on record: Mus musculus; assay: Effect on Candida albicans nephritis and Meningitis in Immunosuppressed Mice brain; format: functional; procedure, shortened: as §2
Mus musculus [21] = species on record: Mus musculus

| IC50 (HCT-8) | Ki (Dihydrofolate reductase [1]) | MIC (Candida albicans) | Ki (Dihydrofolate reductase [2]) | Structure (SMILES) | also measured |
| --- | --- | --- | --- | --- | --- |
| 3.1 nM | 0.65 nM | 0.1 µg/mL (≈ 0.371 µM) | 0.024 nM | CCCc1cc2c3c(N)nc(N)nc3ccc2n1CC | – |
| 0.75 nM | < 0.05 nM | > 0.1 µg/mL | 0.0001 nM | CCC(CC)n1c(C(C)C)cc2c3c(N)nc(N)nc3ccc21 | – |
| 85 nM | – | 0.1 µg/mL (≈ 0.44 µM) | 0.087 nM | Cc1cc2c3c(N)nc(N)nc3ccc2n1C | – |
| 7.4 nM | 0.22 nM | 0.025 µg/mL (≈ 0.0979 µM) | 0.0064 nM | Cc1cc2c3c(N)nc(N)nc3ccc2n1C(C)C | – |
| – | – | – | – | Cc1nc(N)nc(N)c1-c1ccc(Cl)c(Cl)c1 [METOPRINE] | Kp [10]: 6.5; Kp [11]: 31 |
| 0.57 nM | < 0.06 nM | 0.1 µg/mL (≈ 0.336 µM) | 0.0002 nM | CCc1cc2c3c(N)nc(N)nc3ccc2n1C(CC)CC | – |
| 1.3 nM | < 0.06 nM | 0.05 µg/mL (≈ 0.168 µM) | 0.0002 nM | CC(C)n1c(C(C)(C)C)cc2c3c(N)nc(N)nc3ccc21 | – |
| 4.4 nM | < 0.11 nM | > 0.1 µg/mL | 0.0004 nM | CCCc1cc2c3c(N)nc(N)nc3ccc2n1C(CC)CC | – |
| 0.59 nM | 0.33 nM | 0.2 µg/mL (≈ 0.783 µM) | 0.01 nM | CCc1cc2c3c(N)nc(N)nc3ccc2n1CC | – |
| 0.82 nM | < 0.05 nM | 0.1 µg/mL (≈ 0.353 µM) | 0.0001 nM | CCc1cc2c3c(N)nc(N)nc3ccc2n1C(C)CC (centres undefined) | – |
| 8 nM | 1.3 nM | 0.1 µg/mL (≈ 0.414 µM) | 0.029 nM | CCc1cc2c3c(N)nc(N)nc3ccc2n1C | – |
| – | – | – | – | CC[C@]1(O)C[C@@H]2CN(CCc3c([nH]c4ccccc34)[C@@](C(=O)OC)(c3cc4c(cc3OC)N(C)[C@H]3[C@@](O)(C(=O)OC)[C@H](OC(C)=O)[C@]5(CC)C=CCN6CC[C@]43[C@@H]65)C2)C1 [VINBLASTINE] | Relative IC50 (KB [12]): 2000; Relative IC50 (MCF7 [13]): 0.5; Relative IC50 (P388 [14]): 19 nM; Relative IC50 (KB [15]): 1.3; Relative IC50 (P388 [16]): 0.2 nM; Relative IC50 (KB 3-1): 1; Relative IC50 (MCF7 [17]): 17500; Relative IC50 (P388 [18]): 1; Relative IC50 (MCF7 [19]): 1 |
| – | 0.16 nM | 0.05 µg/mL (≈ 0.207 µM) | 0.01 nM | CC(C)c1cc2c(ccc3nc(N)nc(N)c32)[nH]1 | – |
| 3.3 nM | 0.12 nM | 0.05 µg/mL (≈ 0.196 µM) | < 0.002 nM | CC(C)(C)c1cc2c(ccc3nc(N)nc(N)c32)[nH]1 | – |
| – | – | – | – | Cc1cc(NS(=O)(=O)c2ccc(N)cc2)no1 [SULFAMETHOXAZOLE] | Log cfu/g of tissue (Mus musculus [20]): 4.7; Log cfu/g of tissue (Mus musculus [9]): 7.3 |
| 1.4 nM | 0.33 nM | 0.1 µg/mL (≈ 0.371 µM) | < 0.002 nM | CCn1c(C(C)C)cc2c3c(N)nc(N)nc3ccc21 | – |
| 580 nM | 25 nM | 1.6 µg/mL (≈ 7.5 µM) | 0.23 nM | Cn1ccc2c3c(N)nc(N)nc3ccc21 | – |
| – | – | – | – | COc1cc(Cc2cnc(N)nc2N)cc(OC)c1OC | No. of mice infected /total (Mus musculus [21]): Partially active |
| 52 nM | 0.38 nM | > 0.1 µg/mL | – | CCCCc1cc2c3c(N)nc(N)nc3ccc2n1C(C)(C)C | – |
| 1.3 nM | – | > 0.1 µg/mL | – | CCc1cc2c3c(N)nc(N)nc3ccc2n1C(C)(C)C | – |
| 2.1 nM | 0.0071 nM | 0.025 µg/mL (≈ 0.0882 µM) | 0.0004 nM | CCC(C)(C)n1c(C)cc2c3c(N)nc(N)nc3ccc21 | – |

| Structure (SMILES) | IC50 (HCT-8) | Ki (Dihydrofolate reductase [1]) | MIC (Candida albicans) | Ki (Dihydrofolate reductase [2]) | also measured |
| --- | --- | --- | --- | --- | --- |
| Nc1nc(N)c2c(ccc3[nH]ccc32)n1 | 1450 nM | 23 nM | 0.8 µg/mL (≈ 4.02 µM) | 1 nM | – |
| CCC(CC)n1ccc2c3c(N)nc(N)nc3ccc21 | 6 nM | 0.22 nM | 0.001 µg/mL (≈ 0.00371 µM) | 0.0045 nM | IC50 [3]: 80 nM; Increase in life-span (Mus musculus [4]): 80%; IC50 (U-87 MG): 8 nM; Kp [5]: 10; Increase in life-span (Mus musculus [6]): 55%; IC50 (P388 [7]): 4.5 nM; IC50 [8]: 2.2 nM; IC50 (A549): 10 nM; Log cfu/g of tissue (Mus musculus [9]): 6 |
